Assay results: ChEMBL document CHEMBL3627671, “Novel derivatives of nitro-substituted salicylic acids: Synthesis, antimicrobial activity and cytotoxicity” (Bioorg Med Chem, 2015)
In brackets after ≈: the same amount, converted by molar mass.

Experiments:
[1] = system: Mycobacterium tuberculosis; assay: Antimycobacterial activity against Mycobacterium tuberculosis H37Rv 331/88 after 14 days; type: functional; details: H37Rv 331/88, 336 h
[2] = system: Mycobacterium tuberculosis; assay: Antimycobacterial activity against Mycobacterium tuberculosis H37Rv 331/88 after 21 days; type: functional; details: H37Rv 331/88, 504 h
[3] = system: Mycobacterium avium; assay: Antimycobacterial activity against Mycobacterium avium 330/80 after 14 days; type: functional; details: 330/80, 336 h
[4] = system: Mycobacterium avium; assay: Antimycobacterial activity against Mycobacterium avium 330/80 after 21 days; type: functional; details: 330/80, 504 h
[5] = system: Mycobacterium kansasii; assay: Antimycobacterial activity against Mycobacterium kansasii 235/80 after 7 days; type: functional; details: 235/80, 168 h
Procedure, shortened: (§1)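 Šula's semisynthetic medium micromethod at 37 °C, read after 7, 14 and 21 days. The 1.0 McFarland suspension was diluted 10^-4. MIC determined. 6509/96 is a clinical isolate.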

[6] = system: Mycobacterium kansasii; assay: Antimycobacterial activity against Mycobacterium kansasii 235/80 after 14 days; type: functional; details: 235/80, 336 h; procedure, shortened: as §1
[7] = system: Mycobacterium kansasii; assay: Antimycobacterial activity against Mycobacterium kansasii 235/80 after 21 days; type: functional; details: 235/80, 504 h; procedure, shortened: as §1
[8] = system: Mycobacterium kansasii; assay: Antimycobacterial activity against Mycobacterium kansasii 6509/96 after 7 days; type: functional; details: 6509/96, 168 h; procedure, shortened: as §1
[9] = system: Mycobacterium kansasii; assay: Antimycobacterial activity against Mycobacterium kansasii 6509/96 after 14 days; type: functional; details: 6509/96, 336 h; procedure, shortened: as §1
[10] = system: Mycobacterium kansasii; assay: Antimycobacterial activity against Mycobacterium kansasii 6509/96 after 21 days; type: functional; details: 6509/96, 504 h; procedure, shortened: as §1
[11] = system: Staphylococcus aureus; assay: Antibacterial activity against Staphylococcus aureus CCM 4516/08 after 24 hrs by microdilution broth method; type: functional; details: CCM 4516/08, 24 h
[12] = system: Staphylococcus aureus; assay: Antibacterial activity against Staphylococcus aureus CCM 4516/08 after 48 hrs by microdilution broth method; type: functional; details: CCM 4516/08, 48 h
[13] = system: Staphylococcus aureus; assay: Antibacterial activity against methicillin-resistant Staphylococcus aureus H 5996/08 after 24 hrs by microdilution broth method; type: functional; details: H 5996/08, 24 h
[14] = system: Staphylococcus aureus; assay: Antibacterial activity against methicillin-resistant Staphylococcus aureus H 5996/08 after 48 hrs by microdilution broth method; type: functional; details: H 5996/08, 48 h
[15] = system: Staphylococcus epidermidis; assay: Antibacterial activity against Staphylococcus epidermidis H 6966/08 after 24 hrs by microdilution broth method; type: functional; details: H 6966/08, 24 h
Procedure, shortened: (§2)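 Mueller-Hinton broth microdilution (modified M07-A07), pH 7.4 (±0.2). Compounds dissolved in DMSO, tested at final 500 to 0.49 µmol/L. Inoculum in sterile water matched to 0.5 McFarland. Incubated in the dark, humid atmosphere, 35 °C, read at 24 and 48 h visually and at 540 nm. MIC taken as ≥95% growth reduction (IC95) versus control.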

[16] = system: Staphylococcus epidermidis; assay: Antibacterial activity against Staphylococcus epidermidis H 6966/08 after 48 hrs by microdilution broth method; type: functional; details: H 6966/08, 48 h; procedure, shortened: as §2
[17] = system: Enterococcus sp.; assay: Antibacterial activity against Enterococcus sp. J 14365/08 after 24 hrs by microdilution broth method; type: functional; details: J 14365/08, 24 h; procedure, shortened: as §2
[18] = system: Enterococcus sp.; assay: Antibacterial activity against Enterococcus sp. J 14365/08 after 48 hrs by microdilution broth method; type: functional; details: J 14365/08, 48 h; procedure, shortened: as §2
[19] = system: Escherichia coli; assay: Antibacterial activity against Escherichia coli CCM4517 after 24 hrs by microdilution broth method; type: functional; details: CCM4517, 24 h; procedure, shortened: as §2
[20] = system: Escherichia coli; assay: Antibacterial activity against Escherichia coli CCM4517 after 48 hrs by microdilution broth method; type: functional; details: CCM4517, 48 h; procedure, shortened: as §2
[21] = system: Klebsiella pneumoniae; assay: Antibacterial activity against Klebsiella pneumoniae D 11750/08 after 24 hrs by microdilution broth method; type: functional; details: D 11750/08, 24 h; procedure, shortened: as §2
[22] = system: Klebsiella pneumoniae; assay: Antibacterial activity against Klebsiella pneumoniae D 11750/08 after 48 hrs by microdilution broth method; type: functional; details: D 11750/08, 48 h; procedure, shortened: as §2
[23] = system: Klebsiella pneumoniae; assay: Antibacterial activity against ESBL-positive Klebsiella pneumoniae J 14368/08 after 24 hrs by microdilution broth method; type: functional; details: J 14368/08, 24 h; procedure, shortened: as §2
[24] = system: Klebsiella pneumoniae; assay: Antibacterial activity against ESBL-positive Klebsiella pneumoniae J 14368/08 after 48 hrs by microdilution broth method; type: functional; details: J 14368/08, 48 h; procedure, shortened: as §2
[25] = system: Pseudomonas aeruginosa; assay: Antibacterial activity against Pseudomonas aeruginosa CCM 1961 after 24 hrs by microdilution broth method; type: functional; details: CCM 1961, 24 h; procedure, shortened: as §2
[26] = system: Pseudomonas aeruginosa; assay: Antibacterial activity against Pseudomonas aeruginosa CCM 1961 after 48 hrs by microdilution broth method; type: functional; details: CCM 1961, 48 h; procedure, shortened: as §2
[27] = system: Candida albicans; assay: Antifungal activity against Candida albicans ATCC 44859 after 24 hrs by microdilution broth method; type: functional; details: ATCC 44859, 24 h
Procedure, shortened: (§3)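 CLSI M27-A3 broth microdilution in RPMI 1640 with glutamine, buffered to pH 7.0 with MOPS; DMSO diluent. Yeast inoculum 5 × 10^3 ± 0.2 CFU/mL. Moulds grown on Sabouraud agar 3–10 days before spore harvest, final inoculum 0.5-5 × 10^4 CFU/mL, checked in a Bürker chamber. Incubated dark, humid, 35 °C, read at 24 and 48 h visually and at 540 nm. MIC taken as ≥80% (yeasts) or ≥50% (filamentous) growth reduction versus control.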

[28] = system: Candida albicans; assay: Antifungal activity against Candida albicans ATCC 44859 after 48 hrs by microdilution broth method; type: functional; details: ATCC 44859, 48 h; procedure, shortened: as §3
[29] = system: Candida tropicalis; assay: Antifungal activity against Candida tropicalis 156 after 24 hrs by microdilution broth method; type: functional; details: Candida tropicalis, 156, 24 h; procedure, shortened: as §3
[30] = system: Candida tropicalis; assay: Antifungal activity against Candida tropicalis 156 after 48 hrs by microdilution broth method; type: functional; details: Candida tropicalis, 156, 48 h; procedure, shortened: as §3
[31] = system: Pichia kudriavzevii; assay: Antifungal activity against Candida krusei E28 after 24 hrs by microdilution broth method; type: functional; details: E28, 24 h; procedure, shortened: as §3
[32] = system: Pichia kudriavzevii; assay: Antifungal activity against Candida krusei E28 after 48 hrs by microdilution broth method; type: functional; details: E28, 48 h; procedure, shortened: as §3
[33] = system: Nakaseomyces glabratus; assay: Antifungal activity against Candida glabrata 20/I after 24 hrs by microdilution broth method; type: functional; procedure, shortened: as §3
[34] = system: Nakaseomyces glabratus; assay: Antifungal activity against Candida glabrata 20/I after 48 hrs by microdilution broth method; type: functional; procedure, shortened: as §3
[35] = system: Trichosporon asahii; assay: Antifungal activity against Trichosporon asahii 1188 after 24 hrs by microdilution broth method; type: functional; details: Trichosporon asahii, 1188, 24 h; procedure, shortened: as §3
[36] = system: Trichosporon asahii; assay: Antifungal activity against Trichosporon asahii 1188 after 48 hrs by microdilution broth method; type: functional; details: Trichosporon asahii, 1188, 48 h; procedure, shortened: as §3
[37] = system: Aspergillus fumigatus; assay: Antifungal activity against Aspergillus fumigatus 231 after 24 hrs by microdilution broth method; type: functional; details: Aspergillus fumigatus, 231, 24 h; procedure, shortened: as §3
[38] = system: Aspergillus fumigatus; assay: Antifungal activity against Aspergillus fumigatus 231 after 48 hrs by microdilution broth method; type: functional; details: Aspergillus fumigatus, 231, 48 h; procedure, shortened: as §3
[39] = system: Lichtheimia corymbifera; assay: Antifungal activity against Absidia corymbifera 272 after 24 hrs by microdilution broth method; type: functional; details: Lichtheimia corymbifera, 272, 24 h; procedure, shortened: as §3
[40] = system: Lichtheimia corymbifera; assay: Antifungal activity against Absidia corymbifera 272 after 48 hrs by microdilution broth method; type: functional; details: Lichtheimia corymbifera, 272, 48 h; procedure, shortened: as §3
[41] = system: Trichophyton mentagrophytes; assay: Antifungal activity against Trichophyton mentagrophytes 445 after 24 hrs by microdilution broth method; type: functional; details: Trichophyton mentagrophytes, 445, 24 h
[42] = system: Trichophyton mentagrophytes; assay: Antifungal activity against Trichophyton mentagrophytes 445 after 48 hrs by microdilution broth method; type: functional; details: Trichophyton mentagrophytes, 445, 48 h
[43] = system: HepG2; assay: Cytotoxicity against human HepG2 cells after 24 hrs […]; type: cell-based; details: HepG2, 24 h
[44] = Selectivity index, ratio of CI50 for human HepG2 cells to MIC100 for Mycobacterium tuberculosis H37Rv 331/88

SMILES: O=C(Nc1cc(C(F)(F)F)cc(C(F)(F)F)c1)c1cc([N+](=O)[O-])ccc1O
- MIC [1]: 16 µM (≈ 6.31 µg/mL)
- MIC [2]: 16 µM (≈ 6.31 µg/mL)
- MIC [3]: 32 µM (≈ 12.6 µg/mL)
- MIC [4]: 32 µM (≈ 12.6 µg/mL)
- MIC [5]: 16 µM (≈ 6.31 µg/mL)
- MIC [6]: 32 µM (≈ 12.6 µg/mL)
- MIC [7]: 32 µM (≈ 12.6 µg/mL)
- MIC [8]: 16 µM (≈ 6.31 µg/mL)
- MIC [9]: 32 µM (≈ 12.6 µg/mL)
- MIC [10]: 32 µM (≈ 12.6 µg/mL)
- MIC [11]: 3.9 µM (≈ 1.54 µg/mL)
- MIC [12]: 3.9 µM (≈ 1.54 µg/mL)
- MIC [13]: 7.81 µM (≈ 3.08 µg/mL)
- MIC [14]: 7.81 µM (≈ 3.08 µg/mL)
- MIC [15]: 15.6 µM (≈ 6.16 µg/mL)
- MIC [16]: 15.6 µM (≈ 6.16 µg/mL)
- MIC [17]: 500 µM (≈ 197 µg/mL)
- MIC [18]: 500 µM (≈ 197 µg/mL)
- MIC [19]: > 500 µM
- MIC [20]: > 500 µM
- MIC [21]: > 500 µM
- MIC [22]: > 500 µM
- MIC [23]: > 500 µM
- MIC [24]: > 500 µM
- MIC [25]: > 500 µM
- MIC [26]: > 500 µM
- MIC [27]: > 500 µM
- MIC [28]: > 500 µM
- MIC [29]: > 500 µM
- MIC [30]: > 500 µM
- MIC [31]: > 500 µM
- MIC [32]: > 500 µM
- MIC [33]: > 500 µM
- MIC [34]: > 500 µM
- MIC [35]: > 500 µM
- MIC [36]: > 500 µM
- MIC [37]: > 500 µM
- MIC [38]: > 500 µM
- MIC [39]: > 500 µM
- MIC [40]: > 500 µM
- MIC [41]: > 500 µM
- MIC [42]: > 500 µM
- IC50 [43]: 13.9 µM
- Selectivity Index [44]: 0.869

SMILES: O=C(Nc1cc(C(F)(F)F)cc(C(F)(F)F)c1)c1cccc([N+](=O)[O-])c1O
- MIC [1]: 8 µM (≈ 3.15 µg/mL)
- MIC [2]: 8 µM (≈ 3.15 µg/mL)
- MIC [3]: 125 µM (≈ 49.3 µg/mL)
- MIC [4]: 125 µM (≈ 49.3 µg/mL)
- MIC [5]: 16 µM (≈ 6.31 µg/mL)
- MIC [6]: 32 µM (≈ 12.6 µg/mL)
- MIC [7]: 32 µM (≈ 12.6 µg/mL)
- MIC [8]: 32 µM (≈ 12.6 µg/mL)
- MIC [9]: 32 µM (≈ 12.6 µg/mL)
- MIC [10]: 32 µM (≈ 12.6 µg/mL)
- IC50 [43]: 7.4 µM
- Selectivity Index [44]: 0.925
